Consider 96 molecules from ChEMBL document CHEMBL4513216, “Probing the Open Global Health Chemical Diversity Library for Multistage-Active Starting Points for Next-Generation Antimalarials” (ACS Infect Dis, 2020).

A short description of this data set: Toxicity liver stage against HepG2, at 10uM. It counts as cell-based. Details: test concentration 10 uM, cell line HepG2-A16-CD81EGFP. Particulars: human, HepG2-A16-CD81EGFP cells; read-out: INHIBITION
Put shortly: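 Uninfected HepG2-A16-CD81EGFP cells, 3 × 10^3 per well, 1536-well, plated on prespotted compound at 10 μM final, parasite-free screening media added to match infected plates; puromycin 10 μM positive, DMSO 0.5% negative; run in parallel with 48 h PbLuc assay at 37 °C, 5% CO2; viability by CellTiter-Glo luminescence, normalized to controls.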

SMILES strings stand for the structures.

In the case of `CCOC(=O)C1CC2(CCCC2)N2CCC(=O)N12` (stereo unspecified), the cytotoxicity at 10 µM was determined as 1.53%.

Turning to `CN1CCCN(C(=O)c2cc3c(s2)CCN3C(=O)c2ccccc2)CC1`, the cytotoxicity at 10 µM was found to be 1.05%. Turning to `Cc1ccccc1SC1CCN(C(=O)C2[C@H]3CNC[C@@H]23)CC1` (stereo partly specified), the cytotoxicity at 10 µM is -10.1%.

`c1ccc(-c2cc(CN3CCC(c4ccn[nH]4)CC3)on2)cc1`: the cytotoxicity at 10 µM was found to be 7.98%. To `Cn1cc(S(=O)(=O)N2CCCC2Cn2ccnc2)cc1C(N)=O` (stereo unspecified) belongs 2.8%; to `Cc1ccc(-n2ccnc2)c(C(=O)NCCOCC2CCCO2)c1` (stereo unspecified), -139%. In the case of `Cc1ccc(C(=O)NC2CCCN(CC(N)=O)C2)c(=O)[nH]1` (stereo unspecified), the cytotoxicity at 10 µM came to 0.601%. With `COCc1noc(C2(c3ccc(Br)cc3)CCOCC2)n1`, the cytotoxicity at 10 µM was -9.61%. As to `COC[C@@H]1CCC[C@]12CN(Cc1cccc(C)n1)CCO2`, the cytotoxicity at 10 µM worked out at 5.53%.

Consider `COc1cc(CNC(C)Cn2ccnc2)cc2c1OCCO2` (stereo unspecified), for which the cytotoxicity at 10 µM was -94.1%. In the case of `COC(=O)c1ccc(NC(=O)CN2CCCCC2C2OCCO2)cc1` (stereo unspecified), the cytotoxicity at 10 µM came to 42.5%.

With `CCCc1nc(C(=O)N2CCCn3nc(CCC(=O)O)cc3C2)cs1`, the cytotoxicity at 10 µM was -9.84%. As for `CCC(=O)NC1CCCN(Cc2ccc(-n3ccnc3)cc2)C1` (stereo unspecified), the cytotoxicity at 10 µM was -47.8%.

For `Cc1nc(C)n(CC2CCCN(CCOc3cccc(F)c3)C2)n1` (stereo unspecified), the cytotoxicity at 10 µM was -3.18%. As for `CO[C@H]1CCN(c2ccc(C)nn2)[C@H]1Cc1cnn(C)c1`, the cytotoxicity at 10 µM is -12.7%. To `Cc1ncnc2c1CCN(C(=O)Cc1cccc(F)c1)CC2` belongs -5.95%; to `CC(Cn1cccn1)NC(=O)NCc1cccs1` (stereo unspecified), -0.12%.

Consider `Cn1ccc(C(=O)N2CCC3(CCN3c3ncccn3)C2)n1` (stereo unspecified), for which the cytotoxicity at 10 µM came out at 9.41%. Next, `OCCNc1nc(NCCc2ccccc2)nc2nccnc12`: 5.91%. Turning to `CN1CCC(Oc2ccc(-n3ccnc3-c3nccn3C)cc2)CC1`, the cytotoxicity at 10 µM was -7.41%. Next, `O=C(O)C(c1ccc2[nH]ccc2c1)N1CCOCC1` (stereo unspecified): 13.1%. For the molecule `Cc1noc([C@H]2COC[C@H]3CN(C(=O)Cc4ccccc4F)C[C@H]32)n1`, the cytotoxicity at 10 µM is -8.52%. `CNC(=O)C1CCCN(C(=O)c2ccccc2-n2cc(CN)cn2)C1` (stereo unspecified): the cytotoxicity at 10 µM is -2.3%. As for `CC(c1cc(F)ccc1F)N1CCN(Cc2nccn2C)CC1` (stereo unspecified), the cytotoxicity at 10 µM was -15.6%. Next, `CCOCCC(=O)NCC(C)c1ccsc1` (stereo unspecified): 15.1%; `CN1CCN(CC2CCN(C(=O)CCC3CCCCC3)CC2)CC1`: -3.68%. For `Cc1cncc(C2CCCN2CC(N)=O)n1` (stereo unspecified), the cytotoxicity at 10 µM is -5.3%. To `CC(C)c1noc(C(C)N2CCN(Cc3ccccc3C#N)CC2)n1` (stereo unspecified) belongs -8.13%; to `CNC(=O)c1cccnc1NCc1ccc(Cn2cccn2)cc1`, 17.9%. Next, `CC(C)NS(=O)(=O)c1ccccc1CNCc1cccc(O)c1`: -7.19%; `Cc1nc(-c2ccc(S(=O)(=O)N3CCC4(CC3)OCCO4)cc2)co1`: 1.69%; `CCCOc1c(Cl)cc(C(=O)N2CCOC23CCN(C)CC3)cc1Cl`: 8.17%.

As to `CS(=O)(=O)NC1CCN(C(=O)c2cc3ccccc3s2)C1` (stereo unspecified), the cytotoxicity at 10 µM worked out at 6.65%. `CC(c1ncc(C(C)(C)C)o1)N1CCN(Cc2ccco2)CC1` (stereo unspecified): the cytotoxicity at 10 µM came out at 5.3%.

As for `OCCn1nccc1C1CCN(Cc2nc(C3CC3)no2)CC1`, the cytotoxicity at 10 µM is -11.7%. In the case of `Cc1cnc(C(=O)N[C@H]2CN(CCS(C)(=O)=O)C[C@@H]2C2CC2)cn1`, the cytotoxicity at 10 µM turned out to be 17.6%. For `CN(CC(=O)N1CCCC1)Cc1nc2c(cnn2C)c(=O)[nH]1`, the cytotoxicity at 10 µM was -1.38%. On to `CC(C)NC(=O)C1CN(C(=O)CCc2ccccc2)CC12CCOCC2` (stereo unspecified), for which the cytotoxicity at 10 µM was -3%. In the case of `CN1CC2(CCN(Cc3ccoc3)CC2)COc2ccccc2S1(=O)=O`, the cytotoxicity at 10 µM was -1.48%.

`CN(Cc1noc(C2CC2)n1)CC1CCN(CCO)CC1`: the cytotoxicity at 10 µM is -3.96%. For `COCCO[C@@H]1CCN(C(=O)c2ccnnc2)[C@H]1Cc1cnn(C)c1`, the cytotoxicity at 10 µM was 7.6%.

Regarding `CC(C)NC[C@H]1COCc2nc3cccnc3n21`, the cytotoxicity at 10 µM was -5.38%. For the molecule `CC1(C)OCC2(CO1)CN(C(=O)c1cccc3ccccc13)C2`, the cytotoxicity at 10 µM is -7.81%. On to `Cc1nc(-c2nnc[nH]2)sc1C(=O)N1CCCC1Cn1cccn1` (stereo unspecified), for which the cytotoxicity at 10 µM came out at 11.8%. Turning to `Cc1ccccc1C(C)N(C)Cc1nc2c(cnn2C)c(=O)[nH]1` (stereo unspecified), the cytotoxicity at 10 µM is -6.69%. For the molecule `COCCNC(=O)[C@H]1C[C@@H]2CCN(Cc3nccs3)C[C@H]2O1`, the cytotoxicity at 10 µM is -68.2%. On to `CCn1nc(C(=O)N2CCCC2c2noc(C)n2)ccc1=O` (stereo unspecified), for which the cytotoxicity at 10 µM was 4.99%.

For the molecule `Cc1nc(CN2C(=O)CC[C@@H]3[C@H]2CCN3C(=O)c2ccc[nH]2)cs1`, the cytotoxicity at 10 µM is -77.3%.

In the case of `CCn1ccnc1CN1CCN(CC(=O)NC2CCOCC2)CC1`, the cytotoxicity at 10 µM is -6.22%. To `Cc1ccc(C)c(OC2CCN(C(=O)NCC(=O)N3CCCC3)CC2)c1` belongs -5.75%; to `Cc1occc1C(=O)N1CCc2ncnc(-c3cnn(C)c3)c2CC1`, -4.77%.

Take `c1ccc(Cn2cccn2)c(CN2CCC3(CCCNC3)C2)c1` (stereo unspecified): the cytotoxicity at 10 µM was -13%. On to `CCN(CC1CCOC1)C(=O)c1ccn(-c2ccc(OC)cc2)n1` (stereo unspecified), for which the cytotoxicity at 10 µM was -4.19%.

Consider `CNc1oc(COc2ccc3c(c2)OCO3)nc1C#N`, for which the cytotoxicity at 10 µM was -58.3%. On to `Cc1nc(C)n(C2CCCN(C(=O)c3ccc(CN(C)C)cc3)C2)n1` (stereo unspecified), for which the cytotoxicity at 10 µM was -1.6%. As to `COCCc1noc(CN2CC(C)(c3ccccc3)CCC2=O)n1` (stereo unspecified), the cytotoxicity at 10 µM was found to be 3.1%. To `CC(=O)c1cccc(CN2CC(Oc3ccccc3C)C2)c1` belongs -4.16%; to `O=C(NCc1nnc2n1CCCC2)N(Cc1ccccc1F)C1CC1`, -9.29%; to `CCC(CC)C(CNC(=O)Nc1cc(C)nn1C)N1CCOCC1` (stereo unspecified), 1.74%. As for `O=C(NC1COC2(CCN(CC3CCC3)CC2)C1)c1ccccn1` (stereo unspecified), the cytotoxicity at 10 µM was -1.95%. Take `CC(NC(=O)N1CCCN(C)CC1)c1ccc2c(c1)OCCO2` (stereo unspecified): the cytotoxicity at 10 µM is -6.36%. For `COc1ccc(CNC(=O)CCn2cc(C)cn2)cc1C`, the cytotoxicity at 10 µM is -4.27%. With `CC(C)Cc1noc(CN2CCN(C(=O)c3ccco3)CC2)n1`, the cytotoxicity at 10 µM was -5.39%. Regarding `CC(=O)NCCNc1nccc(CCC(F)(F)F)n1`, the cytotoxicity at 10 µM is -146%. Regarding `CC(=O)N1CCCC2(CN(Cc3ccc(F)cc3)CCO2)C1` (stereo unspecified), the cytotoxicity at 10 µM turned out to be 0.283%. With `CCc1cnc(CN2CCCC(c3cc(C)[nH]n3)C2)o1` (stereo unspecified), the cytotoxicity at 10 µM was 0.503%. Next, `N#Cc1cccnc1NCCNC(=O)N1CCCSCC1`: -10.8%; `CCN(Cc1cc(F)c(OC)c(Cl)c1)Cc1noc(CC(C)C)n1`: -2.84%; `Cc1nc(COC[C@@]23CCC[C@@H]2CN(Cc2nccs2)C3)cs1`: 12.9%. As to `Cc1ccc(S(=O)(=O)NC(=O)CCc2ccco2)cc1N(C)C`, the cytotoxicity at 10 µM is -0.845%. `CCO[C@@H]1CO[C@@]2(CCN(Cc3ccc4c(c3)OCO4)C2)C1`: the cytotoxicity at 10 µM was 5.53%.

As for `Cn1cncc1-c1nnc([C@H]2CCN(Cc3cccnc3)C2)o1`, the cytotoxicity at 10 µM is -4.39%. For the molecule `OC(CN1CCN(CC2CCCCC2)CC1)c1ccccc1` (stereo unspecified), the cytotoxicity at 10 µM was determined as 1.53%. Regarding `CCn1nc2c(cc1=O)CN(CC(=O)N(C)c1nccs1)CC2`, the cytotoxicity at 10 µM is -4.58%. As to `Cc1noc(-c2cccnc2N2CCN(c3cnn(C)c3)CC2)n1`, the cytotoxicity at 10 µM was 1.12%. To `CCC(=O)Nc1cccc(OCC(=O)N[C@@H]2C[C@@H]3CC[C@H]2C3)c1` belongs -1.03%. As for `Cc1csc(CN2C[C@@H]3COC[C@]3(C(=O)NCc3ccco3)C2)n1`, the cytotoxicity at 10 µM was -105%.

For `COc1ncnc(N)c1CNCC(C)Oc1ccccc1Cl` (stereo unspecified), the cytotoxicity at 10 µM was determined as 0.732%. In the case of `CCS(=O)(=O)NC[C@]12COC[C@H]1CN(Cc1cccnc1OC)C2`, the cytotoxicity at 10 µM turned out to be 1.97%. In the case of `Cc1cc(=O)[nH]c(SC(C)C(=O)N2CCC(c3ncc[nH]3)CC2)n1` (stereo unspecified), the cytotoxicity at 10 µM was -16.2%. To `Cc1ccc2c(c1)CN(C(=O)c1cccs1)C(CN(C)C)CO2` (stereo unspecified) belongs -16.5%; to `CC(C)C(=O)N1Cc2ccccc2CC2(CCCCN2C)C1` (stereo unspecified), 9.15%. `CNC(=O)CN([C@H]1C[C@H]2CCOC[C@H]2C1)S(=O)(=O)c1ccccc1`: the cytotoxicity at 10 µM was -1.63%. For `CS(=O)(=O)NCCC(=O)N1CCC(Cc2ccc(CO)cc2)C1` (stereo unspecified), the cytotoxicity at 10 µM is -5.77%. Next, `O=C(C1CCN(c2cccnn2)C1)N1CCOCC1` (stereo unspecified): -25.4%; `O=C(CCCc1ccccn1)N1CCC(Nc2cccnn2)CC1`: -9.73%. Consider `COCCN1CCN(Cc2noc(C3CC3)n2)CC1C` (stereo unspecified), for which the cytotoxicity at 10 µM was 1.43%.

Turning to `CNS(=O)(=O)CC(=O)N(Cc1c(F)cccc1Cl)C1CC1`, the cytotoxicity at 10 µM stood at 4.71%.

For `Cc1nn(-c2ccccn2)c2c1C(c1cnn(C)c1)SCC(=O)N2` (stereo unspecified), the cytotoxicity at 10 µM was -44.1%.

On to `Cc1cccnc1CN1CCN(Cc2ccc(-c3cc[nH]n3)o2)CC1`, for which the cytotoxicity at 10 µM is -3.57%. For the molecule `CN1CC(=O)N(c2cccc(F)c2)CC12CCN(Cc1cncn1C)C2` (stereo unspecified), the cytotoxicity at 10 µM was -0.791%.

With `Cc1cccc(CO[C@H]2CN(c3nnc(C)s3)[C@@H]3CCCO[C@H]23)n1`, the cytotoxicity at 10 µM is 4.47%. For `Fc1cccnc1Oc1cc(F)c(CN2CCCC2)c(F)c1`, the cytotoxicity at 10 µM is -7.32%. To `CC1CN(C)c2ccccc2CN1CCn1cncn1` (stereo unspecified) belongs -12.7%.

In the case of `CC(NC(=O)NCCCn1cncn1)c1ccc2c(c1)OCCO2` (stereo unspecified), the cytotoxicity at 10 µM is -6.85%. For the molecule `CC1=C[C@@H](CN2CCC(CO)CC2)[C@H](C(C)C)C[C@H]1Cc1nnc(C)o1`, the cytotoxicity at 10 µM was determined as 8.24%.
